Laboratory results reported in ChEMBL document CHEMBL1124137, “Synthesis and testing of quinone-based bis(2,2-dimethyl-1-aziridinyl)phosphinyl carbamates as radiation-potentiating antitumor agents” (1988).

Legend:
Assay type in all cases: functional
[1] = test system: Mus musculus; assay: Average weight change on day 5 in mice infected by P-388 leukemia when treated with a dose of 32 mg/Kg of compound
In short: (§1)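 P-388 leukemia kept as ascites in DBA/2 mice; 10⁶ cells implanted into female CDF₁ mice (16–20 g), six mice per dose, 10 untreated leukemia controls. Compound dissolved in water with Tween 80 and given as a single ip injection on day 1 after implant, within 15 min of dissolving. Body weight change averaged on day 5.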

[2] = test system: Mus musculus; assay: Average weight change on day 5 in mice infected by P-388 leukemia when treated with a dose of 256 mg/Kg of compound; in short: as §1
[3] = test system: Mus musculus; assay: Average weight change on day 5 in mice infected by P-388 leukemia when treated with a dose of 64 mg/Kg of compound; in short: as §1
[4] = test system: Mus musculus; assay: Median survival time (MST) of treated mice infected by P-388 leukemia, as percent of the MST of untreated controls when treated with a dose of 16 mg/Kg of compound
In short: (§2)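 P-388 leukemia kept as ascites in DBA/2 mice. CDF1 female mice (16–20 g) received 10⁶ cells; six mice per dose and 10 untreated leukemia controls. Drug in water with Tween 80, given within 15 min of dissolution as a single ip injection on day 1 after implant. Mice observed until death; %T/C is treated over control median survival time. Average weight change taken on day 5.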

[5] = test system: Mus musculus; assay: Average weight change on day 5 in mice infected by P-388 leukemia when treated with a dose of 16 mg/Kg of compound; in short: as §1
[6] = test system: Mus musculus; assay: Median survival time (MST) of treated mice infected by P-388 leukemia, as percent of the MST of untreated controls when treated with a dose of 128 mg/Kg of compound; in short: as §2
[7] = test system: Mus musculus; assay: Median survival time (MST) of treated mice infected by P-388 leukemia, as percent of the MST of untreated controls when treated with a dose of 256 mg/Kg of compound; in short: as §2
[8] = test system: Mus musculus; assay: Median survival time (MST) of treated mice infected by P-388 leukemia, as percent of the MST of untreated controls when treated with a dose of 8 mg/Kg of compound; in short: as §2
[9] = test system: Mus musculus; assay: Average weight change on day 5 in mice infected by P-388 leukemia when treated with a dose of 8 mg/Kg of compound; in short: as §1
[10] = test system: Mus musculus; assay: Average weight change on day 5 in mice infected by P-388 leukemia when treated with a dose of 128 mg/Kg of compound; in short: as §1
[11] = test system: Mus musculus; assay: Median survival time (MST) of treated mice infected by P-388 leukemia, as percent of the MST of untreated controls when treated with a dose of 64 mg/Kg of compound; in short: as §2
[12] = test system: Mus musculus; assay: Median survival time (MST) of treated mice infected by P-388 leukemia, as percent of the MST of untreated controls when treated with a dose of 32 mg/Kg of compound; in short: as §2
[13] = test system: Mus musculus; assay: Average weight change on day 5 in mice infected by P-388 leukemia when treated with a dose of 100 mg/Kg of compound; in short: as §2
[14] = test system: Mus musculus; assay: Median survival time (MST) of treated mice infected by P-388 leukemia, as percent of the MST of untreated controls when treated with a dose of 50 mg/Kg of compound; in short: as §2
[15] = test system: Mus musculus; assay: Average weight change on day 5 in mice infected by P-388 leukemia when treated with a dose of 400 mg/Kg of compound; in short: as §2
[16] = test system: Mus musculus; assay: Median survival time (MST) of treated mice infected by P-388 leukemia, as percent of the MST of untreated controls when treated with a dose of 200 mg/Kg of compound; in short: as §2
[17] = test system: Mus musculus; assay: Median survival time (MST) of treated mice infected by P-388 leukemia, as percent of the MST of untreated controls when treated with a dose of 100 mg/Kg of compound; in short: as §2
[18] = test system: Mus musculus; assay: Average weight change on day 5 in mice infected by P-388 leukemia when treated with a dose of 200 mg/Kg of compound; in short: as §2
[19] = test system: Mus musculus; assay: Average weight change on day 5 in mice infected by P-388 leukemia when treated with a dose of 50 mg/Kg of compound; in short: as §2
[20] = test system: Mus musculus; assay: Median survival time (MST) of treated mice infected by P-388 leukemia, as percent of the MST of untreated controls when treated with a dose of 400 mg/Kg of compound; in short: as §2

CC1(C)CN1P(=O)(NC(=O)OCC/N=C1C(O)=C(Cl)/C(=N\CCOC(=O)NP(=O)(N2CC2(C)C)N2CC2(C)C)C(O)=C/1Cl)N1CC1(C)C (stereo not given)
AWC [1]: -0.6 g | AWC [2]: -2.1 g | AWC [3]: -1.2 g | T/C [4]: 124% | AWC [5]: -1.1 g | T/C [6]: 135% | T/C [7]: 165% | T/C [8]: 118% | AWC [9]: -0.4 g | AWC [10]: -0.9 g | T/C [11]: 124% | T/C [12]: 129%

CCOC(=O)NP(=O)(N1CC1(C)C)N1CC1(C)C (stereo not given) [METUREDEPA]
AWC [13]: -0.4 g | T/C [14]: 163% | AWC [15]: -1.3 g | T/C [16]: 231% | T/C [17]: 181% | AWC [18]: -0.2 g | AWC [19]: -0.7 g | T/C [20]: 244%
